ChEMBL document CHEMBL3351355, “Structure-affinity/activity relationships of 1,4-dioxa-spiro[4.5]decane based ligands at α1 and 5-HT1A receptors” (Eur J Med Chem, 2014)

How the values were obtained:
[1] = molecular target: T1, Alpha-1D adrenergic receptor (Rattus norvegicus) (UniProt P23944); experiment: Antagonist activity at alpha1D adrenoceptor in Wistar rat thoracic aorta assessed as noradrenaline-induced contractions after 30 mins
T1 sequence (whole entry): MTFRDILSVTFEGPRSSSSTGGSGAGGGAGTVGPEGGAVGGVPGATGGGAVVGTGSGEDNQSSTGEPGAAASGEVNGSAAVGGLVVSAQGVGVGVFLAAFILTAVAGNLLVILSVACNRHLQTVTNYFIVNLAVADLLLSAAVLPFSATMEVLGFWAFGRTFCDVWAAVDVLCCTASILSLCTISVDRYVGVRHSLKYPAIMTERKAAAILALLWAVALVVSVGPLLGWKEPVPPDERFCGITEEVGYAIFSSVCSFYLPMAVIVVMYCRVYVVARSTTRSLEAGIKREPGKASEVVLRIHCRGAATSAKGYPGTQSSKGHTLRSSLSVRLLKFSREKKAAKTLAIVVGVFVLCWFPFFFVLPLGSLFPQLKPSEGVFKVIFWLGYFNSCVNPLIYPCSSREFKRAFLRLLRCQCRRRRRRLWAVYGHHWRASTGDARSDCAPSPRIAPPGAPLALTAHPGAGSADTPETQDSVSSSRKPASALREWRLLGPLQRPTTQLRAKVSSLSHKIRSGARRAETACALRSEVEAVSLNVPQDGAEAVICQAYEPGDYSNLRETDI

[2] = molecular target: T2, Alpha-1A adrenergic receptor (Homo sapiens, UniProt P35348); experiment: Displacement of [3H]prazosin from human recombinant alpha1A adrenoceptor expressed in CHO cells after 30 mins by liquid scintillation counting
T2 sequence (P35348 whole entry): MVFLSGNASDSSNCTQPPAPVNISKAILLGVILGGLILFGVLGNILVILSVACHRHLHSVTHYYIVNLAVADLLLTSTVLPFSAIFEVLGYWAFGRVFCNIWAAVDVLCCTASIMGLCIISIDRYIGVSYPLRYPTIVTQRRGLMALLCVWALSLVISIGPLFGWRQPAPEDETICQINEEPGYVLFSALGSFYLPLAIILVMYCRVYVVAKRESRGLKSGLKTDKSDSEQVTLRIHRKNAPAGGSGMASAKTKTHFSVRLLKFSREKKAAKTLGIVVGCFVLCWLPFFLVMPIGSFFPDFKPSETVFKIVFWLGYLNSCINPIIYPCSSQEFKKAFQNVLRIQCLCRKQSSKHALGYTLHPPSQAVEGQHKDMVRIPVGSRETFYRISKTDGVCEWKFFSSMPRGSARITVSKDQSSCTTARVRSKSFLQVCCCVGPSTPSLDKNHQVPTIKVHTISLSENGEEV

[3] = molecular target: T3, Alpha-1A adrenergic receptor (Rattus norvegicus) (UniProt P43140); experiment: Antagonist activity at alpha1A adrenoceptor in Wistar rat vas deferans assessed as noradrenaline-induced contractions after 30 mins
T3 sequence (whole entry): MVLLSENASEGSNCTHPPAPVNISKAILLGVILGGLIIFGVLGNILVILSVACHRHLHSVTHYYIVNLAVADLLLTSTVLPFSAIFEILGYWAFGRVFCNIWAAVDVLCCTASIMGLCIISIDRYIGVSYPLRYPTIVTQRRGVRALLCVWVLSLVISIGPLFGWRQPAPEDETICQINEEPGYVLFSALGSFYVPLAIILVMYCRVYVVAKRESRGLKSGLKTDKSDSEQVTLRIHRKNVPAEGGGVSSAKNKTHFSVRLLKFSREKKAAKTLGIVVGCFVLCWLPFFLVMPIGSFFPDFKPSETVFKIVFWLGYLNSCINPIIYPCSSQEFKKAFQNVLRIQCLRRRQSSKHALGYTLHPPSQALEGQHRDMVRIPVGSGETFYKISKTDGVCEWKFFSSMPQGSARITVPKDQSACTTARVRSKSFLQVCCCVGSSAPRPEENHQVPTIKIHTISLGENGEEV

[4] = molecular target: T4, 5-hydroxytryptamine receptor 1A (Homo sapiens) (UniProt P08908); experiment: Agonist activity at human recombinant 5-HT1A receptor expressed in HeLa cells after 30 mins by [35S]GTPgammaS binding assay relative to control; format: functional, cell-based
T4 sequence (whole entry): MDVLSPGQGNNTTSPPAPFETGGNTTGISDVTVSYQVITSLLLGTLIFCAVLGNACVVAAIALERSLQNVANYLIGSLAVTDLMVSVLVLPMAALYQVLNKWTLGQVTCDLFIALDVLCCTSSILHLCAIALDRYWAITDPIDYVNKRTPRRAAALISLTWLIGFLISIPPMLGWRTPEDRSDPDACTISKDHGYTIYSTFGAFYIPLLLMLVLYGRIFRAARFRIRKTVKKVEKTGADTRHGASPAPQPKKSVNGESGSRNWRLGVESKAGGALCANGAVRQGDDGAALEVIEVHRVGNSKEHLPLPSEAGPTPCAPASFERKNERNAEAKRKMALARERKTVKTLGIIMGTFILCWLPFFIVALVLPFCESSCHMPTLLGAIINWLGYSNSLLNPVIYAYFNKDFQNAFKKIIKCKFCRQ
Procedure, shortened: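 HeLa membranes (50–70 µg protein) in 20 mM HEPES, 3 mM MgSO4, 120 mM NaCl, pH 7.4, preincubated 20 min at 30 °C with 30 µM GDP and drug (0.01 nM–10 µM), then 200 pM [35S]GTPγS added for 30 min at 30 °C. Nonspecific binding with 10 µM GTPγS. Filtration and scintillation counting. Data expressed as % increase over basal, 8-OH-DPAT maximum = 100%. Emax and pD2 derived.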

[5] = molecular target: T4, 5-hydroxytryptamine receptor 1A (Homo sapiens); experiment: Agonist activity at human recombinant 5-HT1A receptor expressed in HeLa cells after 30 mins by [35S]GTPgammaS binding assay; format: functional, cell-based
Procedure, shortened: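 HeLa membranes expressing human 5-HT1A (50–70 µg protein) in 20 mM HEPES, 3 mM MgSO4, 120 mM NaCl pH 7.4 with 30 µM GDP; test drug 0.01 nM–10 µM, 20 min at 30 °C, then 200 pM [35S]GTPγS for 30 min at 30 °C. Nonspecific with 10 µM GTPγS; filtration and scintillation counting. Emax as % of maximal 8-OH-DPAT stimulation; pD2 = −log EC50.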

Compound | pKb [1] | Ki [2] | pKb [3] | Emax [4] | pD2 [5]
COc1ccccc1N1CCN(CC2COC3(CCS(=O)(=O)CC3)O2)CC1 (stereo unspecified) | 7.2 | 9.77 nM | 7.34 | – | –
COc1ccccc1N1CCN(CC2COC3(CCN(S(=O)(=O)c4ccc(OC(F)(F)F)cc4)CC3)O2)CC1 (stereo unspecified) | 7.37 | 8.91 nM | 6.98 | – | –
COc1ccccc1N1CCN(CC2COC3(CCN(C(=O)NC(C)(C)C)CC3)O2)CC1 (stereo unspecified) | 6.53 | 12.6 nM | 7.63 | – | –
COc1ccccc1N1CCN(CC2COC3(CCN(C(=O)C(F)(F)F)CC3)O2)CC1 (stereo unspecified) | 7.5 | > 1000 nM | 6.97 | – | –
COc1ccccc1N1CCN(CC2COC3(CCN(C(C)=O)CC3)O2)CC1 (stereo unspecified) | 6.48 | 60.3 nM | 7.17 | – | –
CCCCNC(=O)N1CCC2(CC1)OCC(CN1CCN(c3ccccc3OC)CC1)O2 (stereo unspecified) | 7.29 | 20 nM | 7.38 | 30% | 6.53
COc1ccccc1N1CCN(CC2COC3(CCN(S(=O)(=O)c4cccc([N+](=O)[O-])c4)CC3)O2)CC1 (stereo unspecified) | 7.98 | 3.02 nM | 7.97 | – | –
COc1ccccc1N1CCN(CC2COC3(CCN(C(=O)C4CCCN4)CC3)O2)CC1 (stereo unspecified) | 6.71 | 11.7 nM | 7.43 | – | –
COc1ccccc1N1CCN(CC2COC3(CCOCC3)O2)CC1 (stereo unspecified) | 7.33 | 17 nM | 7.55 | 31% | 6.82
COc1ccccc1N1CCN(CC2COC3(CCN(C(=O)C4CCCCC4)CC3)O2)CC1 (stereo unspecified) | 7.02 | 30.9 nM | 6.95 | 33% | 7.29
COc1ccccc1N1CCN(CC2COC3(CCN(C(=O)c4ccccc4)CC3)O2)CC1 (stereo unspecified) | 7.45 | 10.7 nM | 7.71 | – | –
COc1ccccc1N1CCN(CC2COC3(CCN(S(=O)(=O)c4ccc(C)cc4)CC3)O2)CC1 (stereo unspecified) | 6.96 | 4.57 nM | 7.4 | 28% | 7.33
COc1ccccc1N1CCN(CC2COC3(CCN(c4ccccc4)CC3)O2)CC1 (stereo unspecified) | 7.43 | 6.46 nM | 7.78 | 42% | 7.14
COc1ccccc1N1CCN(CC2COC3(CCN(Cc4ccccc4)CC3)O2)CC1 (stereo unspecified) | 8.6 | 6.76 nM | 7.72 | 45% | 7.21
COc1ccccc1N1CCN(CC2COC3(CCN(S(=O)(=O)c4ccccc4)CC3)O2)CC1 (stereo unspecified) | 7.05 | 7.94 nM | 7.48 | – | –
COc1ccccc1N1CCN(CC2COC3(CCN(c4ccccn4)CC3)O2)CC1 (stereo unspecified) | 6.87 | 17.8 nM | 7.63 | 41% | 6.49
COc1ccccc1N1CCN(CC2COC3(CCN(C(=O)Nc4ccccc4)CC3)O2)CC1 (stereo unspecified) | 7.26 | 12 nM | 7.22 | 28% | 7.22
COc1ccccc1N1CCN(CC2COC3(CCN(C(=O)c4ccco4)CC3)O2)CC1 (stereo unspecified) | 7.38 | 21.4 nM | 7.43 | 33% | 7.12
COc1ccccc1N1CCN(CC2COC3(CCN(S(=O)(=O)c4cccs4)CC3)O2)CC1 (stereo unspecified) | 7.27 | 7.94 nM | 7.46 | – | –
COc1ccccc1N1CCN(CC2COC3(CCN(S(=O)(=O)c4ccc(Cl)cc4)CC3)O2)CC1 (stereo unspecified) | 7.37 | 6.46 nM | 7.24 | – | –
COc1ccccc1N1CCN(CC2COC3(CCCCC3)O2)CC1 (stereo unspecified) | 7.88 | – | 6.78 | 48% | 8.61
COc1ccccc1N1CCN(CC2COC3(CCN(S(=O)(=O)c4ccc([N+](=O)[O-])cc4)CC3)O2)CC1 (stereo unspecified) | 8.02 | 5.25 nM | 7.74 | 37% | 7.65
COc1ccccc1N1CCN(CC2COC3(CCNCC3)O2)CC1 (stereo unspecified) | 6.89 | 49 nM | 7.74 | – | –
COc1ccccc1N1CCN(CC2COC3(CCN(C(=O)c4ccc(C(F)(F)F)cc4)CC3)O2)CC1 (stereo unspecified) | 7.29 | 10.2 nM | 7.79 | – | –
COc1ccccc1N1CCN(CC2COC3(CCSCC3)O2)CC1 (stereo unspecified) | 6.84 | 8.51 nM | 7.6 | 36% | 7.48
COc1ccccc1N1CCN(CC2COC3(CCN(S(C)(=O)=O)CC3)O2)CC1 (stereo unspecified) | 7.18 | 18.6 nM | 7.41 | – | –
